According to ChEMBL document CHEMBL4196021, “Targeting G-quadruplex DNA structures in the telomere and oncogene promoter regions by benzimidazole‒carbazole ligands” (Eur J Med Chem, 2018):
Calls of active or inactive are those of the source. No cut-off for these calls is given here.

Legend:
Quadruplex DNA [1] = assay: Displacement of thiazole orange from human Bcl2 G-quadruplex DNA after 5 mins in presence of KCl by fluorescence assay; assay type: nucleic-acid assay
Method in brief: (§1)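 Thiazole orange displacement from a G4 DNA–TO complex (1 µM TO + 0.5 µM G4 DNA) in 10 mM Tris-HCl pH 7.4, 100 mM KCl, 0.1 mM EDTA. Ligand was added in increasing steps, with 5 min incubation each. Fluorescence read at ex 501/em 531 nm; % displacement = 100 − (Ft/F0 × 100). DC50 is the ligand concentration giving 50% displacement, read from plots; average of two independent experiments.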

Quadruplex DNA [2] = assay: Induction of conformational changes in human telomeric G-quadruplex DNA assessed as inversion from potassium ion stabilized hybrid type mixed parallel/antiparallel G-quadruplex to stable telomere parallel-stranded G-quadruplex after 5 mins in presence of KCl by CD spectroscopic method; assay type: nucleic-acid assay
Method in brief: (§2)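 CD spectra of 5 µM G4 DNA in 10 mM Tris-HCl pH 7.4, 100 mM KCl, 0.1 mM EDTA, with or without ligand. Mixtures were heated 95 °C for 5 min and slowly cooled to room temperature. Recorded 200–400 nm at 25 °C, 100 nm/min, 2 s response, 1 cm cell; average of three scans.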

Quadruplex DNA [3] = assay: Binding affinity to human telomeric G-quadruplex DNA assessed as change in melting temperature in presence of KCl by CD spectroscopic method; assay type: nucleic-acid assay
Method in brief: (§3)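 CD melting of 5 µM G4 DNA in 10 mM Tris-HCl pH 7.4, 25 mM KCl, 0.1 mM EDTA. Ligand was present during folding (heating, slow cooling). Spectra 200–400 nm over 20–96 °C in 2 °C steps, buffer blank subtracted. Tm was taken from normalized ellipticity at the positive maximum (262 nm for promoter G4s). ΔTm = ligand-bound minus DNA alone; average of two independent experiments.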

Calf thymus DNA = assay: Displacement of thiazole orange from calf thymus duplex DNA after 5 mins in presence of KCl by fluorescence assay; assay type: nucleic-acid assay, Bos taurus
Quadruplex DNA [4] = assay: Binding affinity to human Bcl2 G-quadruplex DNA at 0.6 uM after 5 mins in presence of KCl by fluorescence spectroscopic method; assay type: nucleic-acid assay
Method in brief: (§4)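 Fluorescence titration at 25 °C with 0.6 µM ligand in 10 mM Tris-HCl pH 7.4, 100 mM KCl, 0.1 mM EDTA. Preformed G4 DNA was added stepwise, with 5 min incubation before each spectrum. Excitation 330 nm; emission 350–550 nm, slit 5 nm.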

Quadruplex DNA [5] = assay: Binding affinity to human Bcl2 G-quadruplex DNA assessed as change in melting temperature in presence of KCl by CD spectroscopic method; assay type: nucleic-acid assay; method in brief: as §3
Quadruplex DNA [6] = assay: Binding affinity to human c-Kit1 G-quadruplex DNA at 0.6 uM after 5 mins in presence of KCl by fluorescence spectroscopic method; assay type: nucleic-acid assay; method in brief: as §4
Quadruplex DNA [7] = assay: Binding affinity to human c-Myc G-quadruplex DNA assessed as stabilization of parallel stranded topology after 5 mins in presence of KCl by CD spectroscopic method; assay type: nucleic-acid assay; method in brief: as §2
Quadruplex DNA [8] = assay: Binding affinity to human c-Kit2 G-quadruplex DNA at 0.6 uM after 5 mins in presence of KCl by fluorescence spectroscopic method; assay type: nucleic-acid assay; method in brief: as §4
Quadruplex DNA [9] = assay: Binding affinity to human VEGF G-quadruplex DNA assessed as stabilization of parallel stranded topology after 5 mins in presence of KCl by CD spectroscopic method; assay type: nucleic-acid assay; method in brief: as §2
Quadruplex DNA [10] = assay: Binding affinity to human c-Kit2 G-quadruplex DNA assessed as stabilization of parallel stranded topology after 5 mins in presence of KCl by CD spectroscopic method; assay type: nucleic-acid assay; method in brief: as §2
Quadruplex DNA [11] = assay: Displacement of thiazole orange from human c-Kit1 G-quadruplex DNA after 5 mins in presence of KCl by fluorescence assay; assay type: nucleic-acid assay; method in brief: as §1
Quadruplex DNA [12] = assay: Displacement of thiazole orange from human c-Myc G-quadruplex DNA after 5 mins in presence of KCl by fluorescence assay; assay type: nucleic-acid assay; method in brief: as §1
Quadruplex DNA [13] = assay: Induction of conformational changes in human Bcl2 G-quadruplex DNA assessed as inversion from potassium ion stabilized hybrid type mixed parallel/antiparallel G-quadruplex to stable telomere parallel-stranded G-quadruplex after 5 mins in presence of KCl by CD spectroscopic method; assay type: nucleic-acid assay; method in brief: as §2
Quadruplex DNA [14] = assay: Binding affinity to human VEGF G-quadruplex DNA at 0.6 uM after 5 mins in presence of KCl by fluorescence spectroscopic method; assay type: nucleic-acid assay; method in brief: as §4
Quadruplex DNA [15] = assay: Displacement of thiazole orange from human c-Kit2 G-quadruplex DNA after 5 mins in presence of KCl by fluorescence assay; assay type: nucleic-acid assay; method in brief: as §1
Quadruplex DNA [16] = assay: Displacement of thiazole orange from human VEGF G-quadruplex DNA after 5 mins in presence of KCl by fluorescence assay; assay type: nucleic-acid assay; method in brief: as §1
Quadruplex DNA [17] = assay: Binding affinity to human c-Kit1 G-quadruplex DNA assessed as stabilization of parallel stranded topology after 5 mins in presence of KCl by CD spectroscopic method; assay type: nucleic-acid assay; method in brief: as §2
Quadruplex DNA [18] = assay: Binding affinity to human telomeric G-quadruplex DNA at 0.6 uM after 5 mins in presence of KCl by fluorescence spectroscopic method; assay type: nucleic-acid assay; method in brief: as §4
Quadruplex DNA [19] = assay: Binding affinity to human c-Myc G-quadruplex DNA at 0.6 uM after 5 mins in presence of KCl by fluorescence spectroscopic method; assay type: nucleic-acid assay; method in brief: as §4
Quadruplex DNA [20] = assay: Binding affinity to human c-Kit1 G-quadruplex DNA assessed as change in melting temperature in presence of KCl by CD spectroscopic method; assay type: nucleic-acid assay; method in brief: as §3
Quadruplex DNA [21] = assay: Binding affinity to human VEGF G-quadruplex DNA assessed as change in melting temperature in presence of KCl by CD spectroscopic method; assay type: nucleic-acid assay; method in brief: as §3
Quadruplex DNA [22] = assay: Displacement of thiazole orange from human telomeric G-quadruplex DNA after 5 mins in presence of KCl by fluorescence assay; assay type: nucleic-acid assay; method in brief: as §1
Quadruplex DNA [23] = assay: Binding affinity to human c-Kit2 G-quadruplex DNA assessed as change in melting temperature in presence of KCl by CD spectroscopic method; assay type: nucleic-acid assay; method in brief: as §3
Quadruplex DNA [24] = assay: Binding affinity to human c-Myc G-quadruplex DNA assessed as change in melting temperature in presence of KCl by CD spectroscopic method; assay type: nucleic-acid assay; method in brief: as §3
Quadruplex DNA [25] = assay: Binding affinity to human 77-mer c-Myc G-quadruplex DNA assessed as inhibition of Taq DNA polymerase-mediated DNA synthesis by measuring generation of premature chain termination products using 32P-labeled primer after 30 mins by polymerase stop assay; assay type: nucleic-acid assay
Method in brief: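 Template of 10 nM single-stranded 77-mer c-MYC with the G-quadruplex-forming sequence, annealed to 32P-labeled plus cold primer (15 nM) in Tris-HCl pH 7.4 with 5 mM KCl. Annealing was 95 °C for 5 min then slow cooling, with ligand added before annealing. Extension with Taq polymerase (5 mM MgCl2, 0.5 mM DTT, 0.2 mM dNTPs) ran 30 min at 48 or 40 °C. Products were resolved on 15% urea denaturing PAGE and read by phosphorimaging.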

Row | Compound | DC50 (Quadruplex DNA [1]) [nM] | Activity (Quadruplex DNA [2]) | ΔTm (Quadruplex DNA [3]) [°C] | DC50 (Calf thymus DNA) [nM] | Activity (Quadruplex DNA [4]) | ΔTm (Quadruplex DNA [5]) [°C] | Activity (Quadruplex DNA [6]) | Activity (Quadruplex DNA [7]) | Activity (Quadruplex DNA [8]) | Activity (Quadruplex DNA [9]) | Activity (Quadruplex DNA [10]) | DC50 (Quadruplex DNA [11]) [nM] | DC50 (Quadruplex DNA [12]) [nM] | DC50 (Quadruplex DNA [15]) [nM] | DC50 (Quadruplex DNA [16]) [nM] | ΔTm (Quadruplex DNA [20]) [°C] | ΔTm (Quadruplex DNA [21]) [°C] | DC50 (Quadruplex DNA [22]) [nM] | ΔTm (Quadruplex DNA [23]) [°C] | ΔTm (Quadruplex DNA [24]) [°C] | other results
1 | C[n+]1ccc(-c2c3nc(c(-c4cc[n+](C)cc4)c4ccc([nH]4)c(-c4cc[n+](C)cc4)c4nc(c(-c5cc[n+](C)cc5)c5ccc2[nH]5)C=C4)C=C3)cc1 | 430 |  |  | 870 |  |  |  |  |  |  |  | 320 | 380 | 350 | 310 |  |  | 470 |  |  | 
2 | C[n+]1ccc(-c2c3nc(c(-c4cc[n+](C)cc4)c4ccc([nH]4)c(-c4cc[n+](C)cc4)c4ccc([nH]4)c(-c4cc[n+](C)cc4)c4nc2C=C4)C=C3)cc1 |  |  | 15.6 |  |  | 14.3 |  |  |  |  |  |  |  |  |  | 15.1 | 12.3 |  | 15.5 | 11 | 
3 | CCn1c2ccc(-c3nc4ccc(N5CCN(CCO)CC5)cc4[nH]3)cc2c2cc(-c3nc4ccc(N5CCN(CCO)CC5)cc4[nH]3)ccc21 | 2860 | Active | 9.74 | 5280 | Active | 6.53 | Active | Active | Active | Active | Active | 1620 | 1630 | 1340 | 1420 | 13.2 | 12.8 | 2790 | 17 | 8.63 | Activity (Quadruplex DNA [13]): Active; Activity (Quadruplex DNA [14]): Active; Activity (Quadruplex DNA [25]): Dose-dependent effect; Activity (Quadruplex DNA [17]): Active; Activity (Quadruplex DNA [18]): Active; Activity (Quadruplex DNA [19]): Active

Second part, led by results:

Row | DC50 (Quadruplex DNA [1]) [nM] | Activity (Quadruplex DNA [2]) | ΔTm (Quadruplex DNA [3]) [°C] | DC50 (Calf thymus DNA) [nM] | Activity (Quadruplex DNA [4]) | ΔTm (Quadruplex DNA [5]) [°C] | Activity (Quadruplex DNA [6]) | Activity (Quadruplex DNA [7]) | Activity (Quadruplex DNA [8]) | Activity (Quadruplex DNA [9]) | Activity (Quadruplex DNA [10]) | DC50 (Quadruplex DNA [11]) [nM] | DC50 (Quadruplex DNA [12]) [nM] | DC50 (Quadruplex DNA [15]) [nM] | DC50 (Quadruplex DNA [16]) [nM] | ΔTm (Quadruplex DNA [20]) [°C] | ΔTm (Quadruplex DNA [21]) [°C] | DC50 (Quadruplex DNA [22]) [nM] | ΔTm (Quadruplex DNA [23]) [°C] | ΔTm (Quadruplex DNA [24]) [°C] | Compound | other results
4 | 1290 | inactive | 16.9 | 5520 | Active | 5.54 | Active | Active | Active | Active | Active | 980 | 850 | 740 | 630 | 12.2 | 14.2 | 1300 | 16.6 | 8.65 | CN1CCN(CCCCn2c3ccc(-c4nc5cc(N6CCOCC6)ccc5[nH]4)cc3c3cc(-c4nc5cc(N6CCOCC6)ccc5[nH]4)ccc32)CC1 | Activity (Quadruplex DNA [13]): inactive; Activity (Quadruplex DNA [14]): Active; Activity (Quadruplex DNA [17]): Active; Activity (Quadruplex DNA [18]): Active; Activity (Quadruplex DNA [19]): Active
5 | 1440 | Active | 21.2 | 6490 | Active | 9.5 | Active | Active | Active | Active | Active | 880 | 980 | 660 | 750 | 25.9 | 14.2 | 1150 | 22 | 8.86 | CN1CCN(CCCCn2c3ccc(-c4nc5cc(N6CCN(CCO)CC6)ccc5[nH]4)cc3c3cc(-c4nc5cc(N6CCN(CCO)CC6)ccc5[nH]4)ccc32)CC1 | Activity (Quadruplex DNA [13]): Active; Activity (Quadruplex DNA [14]): Active; Activity (Quadruplex DNA [17]): Active; Activity (Quadruplex DNA [18]): Active; Activity (Quadruplex DNA [19]): Active
6 | > 3000 | inactive | 7.14 | > 10000 | Active | 3.26 | Active | Active | Active | Active | Active | > 3000 | > 3000 | > 3000 | > 3000 | 3.58 | 4.35 | > 3000 | 7.53 | 4.95 | C[N+]1(CCCCN2CCOCC2)CCN(CCCCn2c3ccc(-c4nc5ccc(N6CCOCC6)cc5[nH]4)cc3c3cc(-c4nc5ccc(N6CCOCC6)cc5[nH]4)ccc32)CC1 | Activity (Quadruplex DNA [13]): inactive; Activity (Quadruplex DNA [14]): Active; Activity (Quadruplex DNA [17]): Active; Activity (Quadruplex DNA [18]): Active; Activity (Quadruplex DNA [19]): Active
